According to ChEMBL document CHEMBL3875168, “Synthesis and apoptosis inducing studies of triazole linked 3-benzylidene isatin derivatives” (Eur J Med Chem, 2016):
The source made the active and inactive calls. The calls are words filed in the database; no cut-off is given here.

What was measured:
[1] = Cytotoxicity against human BT549 cells assessed as cell growth inhibition after 48 hrs by MTT assay; type: functional, cell-based; conditions: BT-549, 48 h
How it was run: (§1)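 Cell lines (NCCS) grown in DMEM or RPMI with 10% FBS and antibiotic-antimycotic at 37 °C, 5% CO2, 90% humidity. Cells seeded at 3-5×10^3 per well, treated 48 h with serial dilutions in medium beside vehicle control. Medium replaced with MTT (0.5 mg/mL) for 4 h, absorbance read at 570 nm. IC50 taken from concentration-response curves; sunitinib served as reference.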

[2] = Cytotoxicity against human A549 cells assessed as cell growth inhibition after 48 hrs by MTT assay; type: functional, cell-based; conditions: A549, 48 h; how it was run: as §1
[3] = Cytotoxicity against human RWPE1 cells assessed as cell growth inhibition after 48 hrs by MTT assay; type: toxicity, cell-based, RWPE-1
[4] = test system: DU-145; assay: Induction of morphological changes in human DU145 cells assessed as apoptotic body formation at 1.25 to 5 uM after 48 hrs by acridine orange/ethidium bromide-dual staining based fluorescence microscopic method; type: functional, cell-based
How it was run: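 DU145 plated at 1×10^6 cells/mL, treated at several concentrations and kept 48 h at 37 °C in 5% CO2. Equal volumes of acridine orange and ethidium bromide (10 μg/mL) added, and cells imaged within 10 min by fluorescence microscopy (excitation 488 nm, emission 550 nm) at 200x.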

[5] = test system: DU-145; assay: Induction of apoptosis in human DU145 cells assessed as formation of pyknotic nuclei at 2.5 to 5 uM after 48 hrs by DAPI staining based fluorescence microscopic method; type: functional, cell-based
How it was run: (§2)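 DU145 treated for 48 h, PBS-washed, permeabilized with 0.1% Tween 20 for 10 min and stained with 1 μM DAPI. Nuclear morphology of control and treated cells viewed by fluorescence microscopy (excitation 359 nm, emission 461 nm) at 200x.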

[6] = test system: DU-145; assay: Induction of apoptosis in human DU145 cells assessed as formation of fragmented nuclei at 2.5 to 5 uM after 48 hrs by DAPI staining based fluorescence microscopic method; type: functional, cell-based; how it was run: as §2
[7] = test system: DU-145; assay: Induction of apoptosis in human DU145 cells assessed as early apoptotic cells at 2.5 uM after 24 hrs by Annexin V-FITC/propidium iodide staining based flow cytometry (reference value: 2.14%); type: functional
[8] = test system: DU-145; assay: Induction of apoptosis in human DU145 cells assessed as late apoptotic cells at 1.25 uM after 24 hrs by Annexin V-FITC/propidium iodide staining based flow cytometry (reference value: 5.4%); type: functional
[9] = Cell cycle arrest in human DU145 cells assessed as accumulation at sub G1 phase at 2.5 uM after 24 hrs by propidium iodide staining-based flow cytometry (reference value: 0.65%); type: functional; conditions: DU-145
How it was run: (§3)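 Compound given to DU145 at 2.5 and 5.0 μM for 24 h alongside untreated cells. Cells harvested, PBS-washed, fixed in ice-cold 70% ethanol, then stained 30 min at 37 °C in the dark with propidium iodide (50 μg/mL) plus RNase A (20 μg/mL) in 0.1% Triton X-100. About 10000 events per sample read by flow cytometry; a representative of three independent experiments is shown.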

[10] = Cell cycle arrest in human DU145 cells assessed as accumulation at S phase at 2.5 uM after 24 hrs by propidium iodide staining-based flow cytometry (reference value: 10.3%); type: functional; conditions: DU-145; how it was run: as §3
[11] = Cell cycle arrest in human DU145 cells assessed as accumulation at G2/M phase at 2.5 uM after 24 hrs by propidium iodide staining-based flow cytometry (reference value: 29.66%); type: functional; conditions: DU-145; how it was run: as §3
[12] = test system: DU-145; assay: Induction of apoptosis in human DU145 cells assessed as early apoptotic cells at 1.25 uM after 24 hrs by Annexin V-FITC/propidium iodide staining based flow cytometry (reference value: 2.14%); type: functional
[13] = Cell cycle arrest in human DU145 cells assessed as accumulation at G0/G1 phase at 5 uM after 24 hrs by propidium iodide staining-based flow cytometry (reference value: 62.81%); type: functional; conditions: DU-145; how it was run: as §3
[14] = Cell cycle arrest in human DU145 cells assessed as accumulation at S phase at 5 uM after 24 hrs by propidium iodide staining-based flow cytometry (reference value: 10.3%); type: functional; conditions: DU-145; how it was run: as §3
[15] = Cell cycle arrest in human DU145 cells assessed as accumulation at G2/M phase at 5 uM after 24 hrs by propidium iodide staining-based flow cytometry (reference value: 29.66%); type: functional; conditions: DU-145; how it was run: as §3
[16] = test system: DU-145; assay: Induction of apoptosis in human DU145 cells assessed as late apoptotic cells at 2.5 uM after 24 hrs by Annexin V-FITC/propidium iodide staining based flow cytometry (reference value: 5.4%); type: functional
[17] = test system: DU-145; assay: Induction of apoptosis in human DU145 cells assessed as necrotic cells at 2.5 uM after 24 hrs by Annexin V-FITC/propidium iodide staining based flow cytometry (reference value: 2.14%); type: functional
[18] = test system: DU-145; assay: Induction of apoptosis in human DU145 cells assessed as early apoptotic cells at 5 uM after 24 hrs by Annexin V-FITC/propidium iodide staining based flow cytometry (reference value: 2.14%; type: functional
[19] = test system: DU-145; assay: Induction of apoptosis in human DU145 cells assessed as late apoptotic cells at 5 uM after 24 hrs by Annexin V-FITC/propidium iodide staining based flow cytometry (reference value: 5.4%); type: functional
[20] = test system: DU-145; assay: Induction of apoptosis in human DU145 cells assessed as increase in intracellular reactive oxygen species after 6 hrs by DCFDA dye based spectrofluorometer; type: functional, cell-based
[21] = test system: DU-145; assay: Induction of mitochondrial membrane potential loss in human DU145 cells at 1.25 uM after 24 hrs by flow cytometry (reference value: 5.39%); type: functional
[22] = test system: DU-145; assay: Induction of apoptosis in human DU145 cells assessed as increase in cleaved PARP level after 48 hrs by Western blot analysis; type: functional, cell-based
[23] = test system: DU-145; assay: Induction of apoptosis in human DU145 cells assessed as increase in cytochrome c level after 48 hrs by Western blot analysis; type: functional, cell-based
[24] = test system: DU-145; assay: Induction of apoptosis in human DU145 cells assessed as decrease in Bcl2 level after 48 hrs by Western blot analysis; type: functional, cell-based
[25] = test system: DU-145; assay: Induction of apoptosis in human DU145 cells assessed as necrotic cells at 5 uM after 24 hrs by Annexin V-FITC/propidium iodide staining based flow cytometry (reference value: 2.14%); type: functional
[26] = test system: DU-145; assay: Induction of apoptosis in human DU145 cells assessed as viable cells at 5 uM after 24 hrs by Annexin V-FITC/propidium iodide staining based flow cytometry (reference value: 90.32%); type: functional; conditions: DU-145, 24 h, read-out: Activity
[27] = test system: DU-145; assay: Induction of apoptosis in human DU145 cells assessed as viable cells at 2.5 uM after 24 hrs by Annexin V-FITC/propidium iodide staining based flow cytometry (reference value: 90.32%); type: functional; conditions: DU-145, 24 h, read-out: Activity
[28] = test system: DU-145; assay: Induction of apoptosis in human DU145 cells assessed as viable cells at 1.25 uM after 24 hrs by Annexin V-FITC/propidium iodide staining based flow cytometry (reference value: 90.32%); type: functional; conditions: DU-145, 24 h, read-out: Activity
[29] = test system: DU-145; assay: Induction of apoptosis in human DU145 cells after 24 hrs by Annexin V-FITC/propidium iodide staining based flow cytometry; type: functional, cell-based
[30] = test system: DU-145; assay: Induction of apoptosis in human DU145 cells assessed as increase in intracellular reactive oxygen species at 2.5 to 5 uM after 24 hrs in presence of N-acetyl cysteine by DCFDA dye based spectrofluorometer; type: functional, cell-based

O=C1Nc2ccc(C(c3ccccc3)c3ccccc3)cc2/C1=C/c1cccc(OCc2cn(Cc3ccccc3)nn2)c1 gave an IC50 [1] of 15.8 µM, an IC50 [2] of 14.7 µM and an IC50 at 48 h [3] of 21.4 µM. For the same molecule, the Activity [4] was “Active”, the Activity [5] was “Active” and the Activity [6] was “Active”. For the same molecule, the Activity [7] was 18.05%, the Activity [8] was 9.11% and the Activity [9] was 27.6%. For the same molecule, the Activity [10] was 12.7%, the Activity [11] was 43.7% and the Activity [12] was 12.6%. For the same molecule, the Activity [13] was 10.1%, the Activity [14] was 22.5% and the Activity [15] was 48%. For the same molecule, the Activity [16] was 13%, the Activity [17] was 4.41% and the Activity [18] was 13.64%. For the same molecule, the Activity [19] was 25%, the Activity [20] was “Dose-dependent effect” and the Activity [21] was 64.28%. The Activity [22] was “Active”, the Activity [23] was “Active” and the Activity [24] was “Active”. For the same molecule, the Activity [25] was 15.46%, the viability at 5 µM [26] was 45.9% and the viability at 2.5 µM [27] was 64.5%. The viability at 1.25 µM [28] was 76.5%, the Activity [29] was “Dose-dependent effect” and the Activity [30] was “Active”.
